Results as given in article PMC8451688 (Journal of Enzyme Inhibition and Medicinal Chemistry, 2021).
Like-named read-outs stand apart in the source and are kept apart here. Each block holds one compound with its values, some of them ahead of it.

Legend:
A549 cells [1] = test: cells; format: cell-based, human; details: mean of triplicate; for IC50 (%inhibition ± SD) A549: Table 3
PC-3 cells = format: cell-based, human; details: Table 3; MTT; mean of triplicate
HepG2 cells = format: cell-based, human; details: Table 3; MTT; mean of triplicate
NRK-52E cells = format: cell-based; details: Table 3; normal rat kidney cell line; MTT
A549 cells [2] = test: Cell cycle analysis by PI flow cytometry; format: cell-based, human; details: 24 h
Summary of the method: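 A549 cells were treated for 24 h with test compound at 0, 4 or 8 µM, with 0.1% DMSO as control. Cells were collected and washed twice in cold PBS, then fixed in cold 70% ethanol overnight at 4 °C. They were treated with 1 mg/mL RNase A for 30 min at 37 °C, stained with PI for 30 min at 4 °C in the dark, and analysed by flow cytometry.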

[3] = Homo sapiens, A549, read-out: IC50 A549, MTT

IC50 (A549 cells [1]; [3]): 11.3 ± 1.5 µM
IC50 (%inhibition ± SD) A549 (A549 cells [1]; MTT): 11.3 ± 1.50%
IC50 (%inhibition ± SD) PC-3 (PC-3 cells): 21.7 ± 2.89%
IC50 (%inhibition ± SD) HepG2 (HepG2 cells): 24.7 ± 8.91%
Compound: O=C(CN1C(=O)/C(=C/c2ccccc2)SC1=S)Nc1ccccc1 [I1, (Z)-2–(5-benzylidene-4-oxo-2-thioxothiazolidin-3-yl)-N-phenylacetamide]
IC50 (%inhibition ± SD) NRK-52E (NRK-52E cells): 13.1 ± 3.58%

IC50 (A549 cells [1]; [3]): 23.6 ± 3 µM
Compound: O=C(CN1C(=O)/C(=C/c2ccc([N+](=O)[O-])cc2)SC1=S)Nc1ccccc1 [I12, (Z)-2–(5-(4-nitrobenzylidene)-4-oxo-2-thioxothiazolidin-3-yl)-N-phenylacetamide]

IC50 (A549 cells [1]; [3]): 22.9 ± 2.07 µM
Compound: O=C(CN1C(=O)/C(=C/c2cccc([N+](=O)[O-])c2)SC1=S)Nc1ccccc1 [I6, (Z)-2–(5-(3-nitrobenzylidene)-4-oxo-2-thioxothiazolidin-3-yl)-N-phenylacetamide]

IC50 (A549 cells [1]; [3]): 22.1 ± 3.41 µM
Compound: COc1cccc(NC(=O)CN2C(=O)/C(=C/c3ccccc3)SC2=S)c1 [I30, (Z)-2-(5-benzylidene-4-oxo-2-thioxothiazolidin-3-yl)-N-(3-methoxyphenyl)acetamide]

IC50 (A549 cells [1]; [3]): 18.8 ± 3.31 µM
Compound: O=C(CN1C(=O)/C(=C/c2ccc(F)cc2)SC1=S)Nc1ccccc1 [I14, (Z)-2–(5-(4-fluorobenzylidene)-4-oxo-2-thioxothiazolidin-3-yl)-N-phenylacetamide]

IC50 (A549 cells [1]; [3]): 29.6 ± 3.72 µM
Compound: O=C(CN1C(=O)/C(=C/c2cccc(F)c2)SC1=S)Nc1ccccc1 [I7, (Z)-2–(5-(3-fluorobenzylidene)-4-oxo-2-thioxothiazolidin-3-yl)-N-phenylacetamide]

IC50 (A549 cells [1]; read-out: IC50 A549, MTT): 51.3 ± 9.09 µM
Compound: (Z)-2-(5-(cyclohex-2-en-1-ylmethylene)-4-oxo-2-thioxothiazolidin-3-yl)-N-phenylacetamide [I27]

IC50 (A549 cells [1]; [3]): 26.4 ± 8 µM
Compound: O=C(CN1C(=O)/C(=C/c2ccncc2)SC1=S)Nc1ccccc1 [I29, (Z)-2-(4-oxo-5-(pyridin-4-ylmethylene)-2-thioxothiazolidin-3-yl)-N-phenylacetamide]

IC50 (A549 cells [1]; [3]): 20.7 ± 3.33 µM
Compound: CC(C)c1ccc(/C=C2\SC(=S)N(CC(=O)Nc3ccccc3)C2=O)cc1 [I17, (Z)-2-(5-(4-isopropylbenzylidene)-4-oxo-2-thioxothiazolidin-3-yl)-N-phenylacetamide]

IC50 (A549 cells [1]; [3]): 39.1 ± 5.62 µM
Compound: COc1cccc(NC(=O)CN2C(=O)/C(=C/C3CC3)SC2=S)c1 [I32, (Z)-2–(5-(cyclopropylmethylene)-4-oxo-2-thioxothiazolidin-3-yl)-N-(3-methoxyphenyl)acetamide]

IC50 (A549 cells [1]; [3]): 42.8 ± 6.5 µM
Compound: O=C(CN1C(=O)/C(=C/c2cccc(O)c2)SC1=S)Nc1ccccc1 [I10, (Z)-2–(5-(3-hydroxybenzylidene)-4-oxo-2-thioxothiazolidin-3-yl)-N-phenylacetamide]

IC50 (A549 cells [1]; [3]): 36.9 ± 1.36 µM
Compound: O=C(CN1C(=O)/C(=C/c2ccc(Cl)cc2Cl)SC1=S)Nc1ccccc1 [I21, (Z)-2-(5-(2,4-dichlorobenzylidene)-4-oxo-2-thioxothiazolidin-3-yl)-N-phenylacetamide]

IC50 (A549 cells [1]; [3]): 31 ± 2.21 µM
Compound: O=C(CN1C(=O)/C(=C/c2cccc(Cl)c2)SC1=S)Nc1ccccc1 [I8, (Z)-2–(5-(3-chlorobenzylidene)-4-oxo-2-thioxothiazolidin-3-yl)-N-phenylacetamide]

IC50 (A549 cells [1]; [3]): 20.1 ± 3.13 µM
Compound: O=C(CN1C(=O)/C(=C/c2ccc(C(F)(F)F)cc2)SC1=S)Nc1ccccc1 [I13, (Z)-2-(4-oxo-2-thioxo-5-(4-(trifluoromethyl)benzylidene)thiazolidin-3-yl)-N-phenylacetamide]

IC50 (A549 cells [1]; read-out: IC50 A549, MTT): 22.7 ± 5.45 µM
Compound: O=C(CN1C(=O)/C(=C/c2ccccc2F)SC1=S)Nc1ccccc1 [I2, (Z)-2–(5-(2-fluorobenzylidene)-4-oxo-2-thioxothiazolidin-3-yl)-N-phenylacetamide]

IC50 (A549 cells [1]; read-out: IC50 A549, MTT): 84.9 ± 9 µM
Compound: (Z)-2-(5-(2-hydroxy-3-methoxybenzylidene)-4-oxo-2-thioxothiazolidin-3-yl)-N-phenylacetamide [I22]

IC50 (A549 cells [1]; [3]): 20 ± 4.25 µM
Compound: O=C(CN1C(=O)/C(=C/c2ccc[nH]2)SC1=S)Nc1ccccc1 [I26, (Z)-2-(5-((1H-pyrrol-2-yl)methylene)-4-oxo-2-thioxothiazolidin-3-yl)-N-phenylacetamide]

IC50 (%inhibition ± SD) PC-3 (PC-3 cells): 25.1 ± 3.39%
Compound: O=C(CN1C(=O)/C(=C/c2ccco2)SC1=S)Nc1ccccc1 [I24, (Z)-2-(5-(furan-2-ylmethylene)-4-oxo-2-thioxothiazolidin-3-yl)-N-phenylacetamide]
IC50 (%inhibition ± SD) NRK-52E (NRK-52E cells): 20.1 ± 2.12%

IC50 (A549 cells [1]; [3]): 15.7 ± 0.98 µM
Compound: O=C(CN1C(=O)/C(=C/C2CC2)SC1=S)Nc1ccccc1 [I23, (Z)-2-(5-(cyclopropylmethylene)-4-oxo-2-thioxothiazolidin-3-yl)-N-phenylacetamide]

IC50 (%inhibition ± SD) A549 (A549 cells [1]; MTT): 7.00 ± 1.06%
IC50 (A549 cells [1]; read-out: IC50 A549, MTT): 7 ± 1.06 µM
IC50 (%inhibition ± SD) PC-3 (PC-3 cells): 19.9 ± 5.56%
IC50 (%inhibition ± SD) HepG2 (HepG2 cells): 20.3 ± 2.93%
Compound: (Z)-2-(5-(4-(dimethylamino)benzylidene)-4-oxo-2-thioxothiazolidin-3-yl)-N-phenylacetamide [I20]
percentage of cells in G2/M (A549 cells [2]; A549, 4 µM): 10.92%
percentage of cells in G2/M (A549 cells [2]; A549, 8 µM): 15.45%
IC50 (%inhibition ± SD) NRK-52E (NRK-52E cells): 14.7 ± 1.58%

IC50 (A549 cells [1]; [3]): 16 ± 3.46 µM
Compound: O=C(CN1C(=O)/C(=C/c2cccs2)SC1=S)Nc1ccccc1 [I25, (Z)-2–(4-oxo-5-(thiophen-2-ylmethylene)-2-thioxothiazolidin-3-yl)-N-phenylacetamide]

IC50 (A549 cells [1]; [3]): 17.3 ± 3.9 µM
Compound: O=C(CN1C(=O)/C(=C/c2ccccn2)SC1=S)Nc1ccccc1 [I28, (Z)-2-(4-oxo-5-(pyridin-2-ylmethylene)-2-thioxothiazolidin-3-yl)-N-phenylacetamide]

IC50 (%inhibition ± SD) PC-3 (PC-3 cells): 18.1 ± 3.68%
IC50 (%inhibition ± SD) HepG2 (HepG2 cells): 18.8 ± 5.40%
Compound: CCOc1ccc(/C=C2\SC(=S)N(CC(=O)Nc3ccccc3)C2=O)cc1 [I19, (Z)-2-(5-(4-ethoxybenzylidene)-4-oxo-2-thioxothiazolidin-3-yl)-N-phenylacetamide]
IC50 (%inhibition ± SD) NRK-52E (NRK-52E cells): 11.0 ± 3.10%

IC50 (A549 cells [1]; [3]): 16.8 ± 3.66 µM
Compound: O=C(CN1C(=O)/C(=C/c2ccc(O)cc2)SC1=S)Nc1ccccc1 [I16, (Z)-2-(5-(4-hydroxybenzylidene)-4-oxo-2-thioxothiazolidin-3-yl)-N-phenylacetamide]

IC50 (A549 cells [1]; [3]): 13.4 ± 5.03 µM
IC50 (%inhibition ± SD) A549 (A549 cells [1]; MTT): 13.4 ± 5.03%
IC50 (%inhibition ± SD) HepG2 (HepG2 cells): 36.4 ± 8.00%
Compound: COc1ccccc1/C=C1\SC(=S)N(CC(=O)Nc2ccccc2)C1=O [I5, (Z)-2–(5-(2-methoxybenzylidene)-4-oxo-2-thioxothiazolidin-3-yl)-N-phenylacetamide]
IC50 (%inhibition ± SD) NRK-52E (NRK-52E cells): 17.4 ± 4.57%

IC50 (A549 cells [1]; [3]): 15.8 ± 3.03 µM
Compound: O=C(CN1C(=O)/C(=C/c2ccccc2O)SC1=S)Nc1ccccc1 [I4, (Z)-2–(5-(2-hydroxybenzylidene)-4-oxo-2-thioxothiazolidin-3-yl)-N-phenylacetamide]

IC50 (%inhibition ± SD) PC-3 (PC-3 cells): 17.6 ± 2.51%
IC50 (%inhibition ± SD) HepG2 (HepG2 cells): 20.6 ± 5.19%
Compound: O=C(CN1C(=O)/C(=C/c2ccc(Cl)cc2)SC1=S)Nc1ccccc1 [I15, (Z)-2–(5-(4-chlorobenzylidene)-4-oxo-2-thioxothiazolidin-3-yl)-N-phenylacetamide]
IC50 (%inhibition ± SD) NRK-52E (NRK-52E cells): 15.1 ± 2.45%

IC50 (A549 cells [1]; [3]): 17.8 ± 3.75 µM
Compound: COc1cccc(NC(=O)CN2C(=O)/C(=C/c3cccs3)SC2=S)c1 [I34, (Z)-N-(3-methoxyphenyl)-2–(4-oxo-5-(thiophen-2-ylmethylene)-2-thioxothiazolidin-3-yl)acetamide]

IC50 (A549 cells [1]; [3]): 46.5 ± 7.31 µM
Compound: COc1cccc(NC(=O)CN2C(=O)/C(=C/c3ccco3)SC2=S)c1 [I33, (Z)-2–(5-(furan-2-ylmethylene)-4-oxo-2-thioxothiazolidin-3-yl)-N-(3-methoxyphenyl)acetamide]
